# Only some compounds are listed: those with a hit (about 2.6% of all), similar ones and a draw of the others.
# FN deposition inh – fibronectin deposition inhibition | AID 743247 | actives 0.086% (n = 350,000) | inhibition, % at 12.6 µM | AH1F fibroblasts, Alexa488-fibronectin deposition fluorescence, overnight;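 active = mean inhibition across replicates of 30% or more, regardless of how many single replicates reach that level; inconclusive = mean under 30% yet at least half of replicates reach 30%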;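 also: positive control wells lacked labelled fibronectin entirely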
#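 Test system: AH1F fibroblast monolayer depositing Alexa488-labelled fibronectin into matrix. Input: 10000 cells per well. Technique: fluorescence, ex 485 nm, em 525 nm. Buffer or medium: DMEM plus 2% serum, read in PBS. Timing: 1 h cell adhesion before compound, then overnight fibronectin incubation. Compound: single dose, pinned. Read-out basis: inhibition from reduced deposited-fibronectin fluorescence.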
# HIV Env fusion – blocks HIV Env-driven cell-cell fusion. HeLa-JRFL Env/CEM21 cell fusion, luciferase. inhibition, % at 12.3 µM. actives 1.1% (n = 360,000). AID 651610;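 active = mean replicate inhibition score of at least 50 and every replicate individually at or above 50; inconclusive = only one of the two criteria met; inactive = mean below 50 and not all replicates reaching 50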;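 also: 0% = plate neutral controls and 100% = maraviroc near 300 nM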
# S100A4 inh HTS – blocks human S100A4 binding to myosin IIA peptide. inhibition, % at 10.7 µM. AID 652163. actives 0.14% (n = 360,000). S100A4/TAMRA-MyoIIA peptide fluorescence polarization;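 active = mean inhibition of at least 70% across replicates, with every replicate also reaching that level; inconclusive = mean inhibition reaches 70% but some replicates fall short; inactive = mean inhibition below 70%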
# Target sequence (P26447 whole entry, looked up): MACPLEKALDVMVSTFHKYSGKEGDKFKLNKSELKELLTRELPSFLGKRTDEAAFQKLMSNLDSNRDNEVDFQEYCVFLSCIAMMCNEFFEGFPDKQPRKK
#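 Assay system: human S100A4 monomer with TAMRA-labelled myosin IIA peptide / Buffer or medium: Calcium-containing HEPES buffer, pH 7.2 / Reagent: TAMRA-labelled myosin IIA heavy-chain peptide probe, 5 nM / Compound: one dose per compound / Timing: polarization read 5 min after assay mix addition, stable 5–60 min / Benchmarks: neutral control DMSO, positive control TFP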
# Ecoli rRNA inh – inhibitors of bacterial rRNA selective over humanized ribosomes. E. coli WT GFP vs humanized-ribosome RFP mutants, fluorescence, 24 h; stronger effect = lower value; DMSO median 0, no signal -100. GFP signal change (wild-type ribosome), % (concentration not given with the values). actives 1.6% (n = 350,000);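 active = significant combined selectivity score with lowered wild-type GFP, culture density cut under 30%, mutant RFP and density less affected; inactive = any of these conditions unmet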
# miR122 inh – inhibitors of miR-122 in Huh7 cells. Huh7 miR-122 Renilla luciferase sensor, 48 h; neutral wells = 0, positive control = 100. actives 0.3% (n = 340,000). AID 602342. activation (reporter increase), % at 12.5 µM;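 active = mean replicate activation score at least 90 and every replicate individually at or above 90; inconclusive = only one of the two criteria met; inactive = neither criterion met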;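 also: higher luciferase means less miR-122 activity so hits act as miR-122 inhibitors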
# Vif imaging – HIV Vif inhibition; HEK293T cells, Vif self-association by quenched fluorescence, imaging, 24 h; inhibition, % at 7.49 µM; actives 0.35% (n = 340,000); AID 602346; in the data active = inhibition above about 50%, passing the limit was not always enough; inconclusive = no clear call, values can overlap the other calls; inactive = below about 31%
# AID977621 – wild-type E. coli growth inhibition versus H69 humanized strain – H69 mutant RFP, wild-type GFP, cherry-pick, dose response; shares compounds with Ecoli rRNA inh; fluorescence, 24 h; activity change, negative = inhibition at 50 µM; 1,900 tested, under 10 active; AID 977621;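 active = Wild-type ribosome reporter drop at least double the humanized mutant ribosome reporter drop, growth loss under a set limit; inconclusive = no clear call, values can overlap the other calls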;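 also: wild-type GFP and H69 mutant RFP strains grown together 50/50 in each well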
# AID977628 – E. coli growth inhibition, wild-type GFP versus h24 humanized RFP strain, dose response, h24 mutant RFP vs wild-type GFP, cherry-pick | shares compounds with Ecoli rRNA inh | 1,900 tested, under 10 active | activity change, negative = inhibition at 50 µM | E. coli WT GFP strain growth, fluorescence, 24 h;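 active = compound lowering the normal-ribosome reporter at least twice as much as the humanized-ribosome reporter, growth loss under a set limit; inconclusive = no clear call, values can overlap the other calls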;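 also: wild-type GFP and h24 humanized RFP strains co-cultured 1 to 1 per well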
# Numbers without * were called inactive; ? = inconclusive; . = not tested or not shown; [ ] = another dose, or the depositor's remark.
SMILES,FN deposition inh,HIV Env fusion,S100A4 inh HTS,Ecoli rRNA inh,miR122 inh,Vif imaging,AID977621,AID977628
CC(=O)Nc1ccc2nc3ccccc3nc2c1,-4,-39,-8,-26*,-12,-5,-17,.
COc1ccc(-c2nc(NC(C)=O)sc2-c2ccccc2)cc1,-16,6,-3,-18*,.,-7,-3.8,.
O=C(Nc1ccccc1Cl)c1ccc2c(c1)N(Cc1ccc(F)cc1)C(=O)CS2=O (stereo not given),-16,-45,1,-23*,-1,0,-12,.
COc1ccc(-c2csc3ncn(-c4ccc(C)cc4)c(=O)c23)cc1OC,-2,-3,1,-23*,-5,-13,?,.
C[C@@H]1CN([C@@H](C)CO)C(=O)c2cc(/C=C/c3ccccc3)cnc2O[C@H]1CN(C)Cc1ccc2c(c1)OCO2,11,21[16.7 µM],3,3,-10[16.7 µM],.,.,.
Cc1cc(NC(=O)c2sc(Nc3ccc(F)c(Cl)c3)nc2N)no1,10,-18,1,-22*,-1,-3,-10,0.055
CCOc1ccc(-c2nnc(-c3cccs3)o2)cc1OCC,.,-60,.,.,4,3,.,.
O=c1c2cc(N3CCOCC3)ccc2[nH]c(=S)n1CCCN1CCCCCC1,5,-27,.,.,-2,7,.,.
COc1ccc(-c2nc3c(C)cc(Br)cn3c2Cc2ccc(C)cc2)cc1OC,0,-24,-3,-6.1*,7,.,.,?
O=C(O)c1ccccc1Nc1ccccc1,-7,-14,-2,.,-11,-5,.,.
O=C(CN(CCO)c1ccccc1)Nc1cccc(S(=O)(=O)N2CCCC2)c1,6,2,0,-23*,.,-10,.,?
COc1ccc(-c2nn(-c3ccccc3C)cc2CNCc2cccnc2)cc1F,-4,-8,-1,-18*,-3,-3,3.6,-12
COc1cccc(S(=O)(=O)N2CCCCN3[C@H](CO)[C@@H](c4ccc(C#CC(C)C)cc4)[C@H]3C2)c1,.,.,-3,-47*,-27[16.7 µM],.,.,?
CCc1ccc2nc(SCC(=O)Nc3ccccc3N3CCOCC3)c(C#N)cc2c1,-7,-26,12,-30*,14,-6,-11,-4
Cc1ccc(-c2ccc3c(c2)O[C@@H](CN(C)Cc2cccc(C(=O)O)c2)[C@H](C)CN([C@@H](C)CO)S3(=O)=O)cc1,.,9[16.7 µM],1,-18*,-3[16.7 µM],.,.,?
CC(=O)/C(=N/Nc1ccc([N+](=O)[O-])cc1)N1CCCc2ccccc21,4,11,1,14,-2,1,.,.
O=C(C[C@@H]1CC[C@H](NC(=O)CC2CC2)[C@H](CO)O1)NCc1ccc(Cl)cc1,.,-10[16.7 µM],-6,-2,.,.,.,.
C[C@H]1CN([C@@H](C)CO)C(=O)c2ccccc2-c2ccccc2CO[C@@H]1CN(C)S(=O)(=O)c1ccsc1,-1,.,.,13,.,.,.,.
N#CC1CN(Cc2ccccc2)CN(Cc2ccccc2)C1,-9,2,0,-27*,.,6,.,?
COc1cc2c(cc1OC)CN(CC(=O)Nc1ccccc1SC)CC2,11,25,0,-20*,.,-6,0.48,-7
COc1ccc(NC(=O)N(C)C[C@@H]2Oc3ccc(NC(=O)Cc4cn(C)c5ccccc45)cc3CC(=O)N([C@H](C)CO)C[C@H]2C)cc1,.,14[16.7 µM],-2,5,7[16.7 µM],.,.,.
COc1ccc(CN(C)C[C@H]2Oc3ccc(NS(=O)(=O)c4ccc(OC)cc4)cc3CC(=O)N([C@@H](C)CO)C[C@@H]2C)cc1,.,5[16.7 µM],-8,-2,-9[16.7 µM],.,.,.

# Bioassay records: PubChem BioAssay, Broad Institute
